# B1: Osa-1-4 twister ribozyme (parent)
# chain: CCGCCUAACACUGCCAAUGCCGGUCCCAAGCCCGGAUAAAAGUGGAGGGGGCGG
# Variants of: B1
# Assay: self-cleavage, relative activity (ratio to wild type); higher = more cleavage; co-transcriptional
# Method in brief: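 A DNA template for a 54-nucleotide Oryza sativa twister ribozyme was synthesised with 97 % wild-type base and 1 % of each other base at the 48 positions downstream of the cleavage site. It was transcribed in vitro for 2 h at 37 °C, allowing co-transcriptional self-cleavage, then reverse-transcribed with a template-switching oligonucleotide, PCR-amplified and deep-sequenced. Cleavage status was scored from reads with or without upstream sequence. Relative activity is fraction cleaved normalised to wild type.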
row,Variant,self-cleavage
1,CCGCCUAACGCUGCCAAUGCCGGUCCCGAGCCCGGAUAAAAGUGGAGGGGGCGG,0.15
2,CCGCCUAACGCUGCCAAUGCCGGUCCCUAGCCCGGAUAAAAGUGGAGGGGGCGG,0.43
3,CCGCCUAACGCUGCCAAUGCCGGUCCCACGCCCGGAUAAAAGUGGAGGGGGCGG,0.05
4,CCGCCUAACGCUGCCAAUGCCGGUCCCAGGCCCGGAUAAAAGUGGAGGGGGCGG,0.09
5,CCGCCUAACGCUGCCAAUGCCGGUCCCAUGCCCGGAUAAAAGUGGAGGGGGCGG,0.07
6,CCGCCUAACGCUGCCAAUGCCGGUCCCAAGCCCGGCUAAAAGUGGAGGGGGCGG,0.26
7,CCGCCUAACGCUGCCAAUGCCGGUCCCAAGCCCGGGUAAAAGUGGAGGGGGCGG,0.86
8,CCGCCUAACGCUGCCAAUGCCGGUCCCAAGCCCGGUUAAAAGUGGAGGGGGCGG,0.94
9,CCGCCUAACGCUGCCAAUGCCGGUCCCAAGCCCGGAUCAAAGUGGAGGGGGCGG,0.91
10,CCGCCUAACGCUGCCAAUGCCGGUCCCAAGCCCGGAUGAAAGUGGAGGGGGCGG,0.88
11,CCGCCUAACGCUGCCAAUGCCGGUCCCAAGCCCGGAUUAAAGUGGAGGGGGCGG,0.8
12,CCGCCUAACGCUGCCAAUGCCGGUCCCAAGCCCGGAUACAAGUGGAGGGGGCGG,0.61
13,CCGCCUAACGCUGCCAAUGCCGGUCCCAAGCCCGGAUAGAAGUGGAGGGGGCGG,0.82
14,CCGCCUAACGCUGCCAAUGCCGGUCCCAAGCCCGGAUAUAAGUGGAGGGGGCGG,0.69
15,CCGCCUAACGCUGCCAAUGCCGGUCCCAAGCCCGGAUAACAGUGGAGGGGGCGG,0.08
16,CCGCCUAACGCUGCCAAUGCCGGUCCCAAGCCCGGAUAAGAGUGGAGGGGGCGG,0.34
17,CCGCCUAACGCUGCCAAUGCCGGUCCCAAGCCCGGAUAAUAGUGGAGGGGGCGG,0.27
18,CCGCCUAACGCUGCCAAUGCCGGUCCCAAGCCCGGAUAAACGUGGAGGGGGCGG,0.39
19,CCGCCUAACGCUGCCAAUGCCGGUCCCAAGCCCGGAUAAAGGUGGAGGGGGCGG,0.2
20,CCGCCUAACGCUGCCAAUGCCGGUCCCAAGCCCGGAUAAAUGUGGAGGGGGCGG,0.76
21,CCGCCUAACGCUGCCAAUGCCGGUCCCAAGCCCGGAUAAAAGUGGCGGGGGCGG,0.06
22,CCGCCUAACGCUGCCAAUGCCGGUCCCAAGCCCGGAUAAAAGUGGGGGGGGCGG,0.08
23,CCGCCUAACGCUGCCAAUGCCGGUCCCAAGCCCGGAUAAAAGUGGUGGGGGCGG,0.11
24,CCGCCUAAAGCUGCCAAUGCCGGUCCCAAGCCCGGAUAAAAGUGGAGGGGGCGG,0.57
25,CCGCCUAAGGCUGCCAAUGCCGGUCCCAAGCCCGGAUAAAAGUGGAGGGGGCGG,0.41

row,Variant,self-cleavage
1,CCGCCUAAUGCUGCCAAUGCCGGUCCCAAGCCCGGAUAAAAGUGGAGGGGGCGG,0.77
2,CCGCCUAACGAUGCCAAUGCCGGUCCCAAGCCCGGAUAAAAGUGGAGGGGGCGG,0.38
3,CCGCCUAACGGUGCCAAUGCCGGUCCCAAGCCCGGAUAAAAGUGGAGGGGGCGG,0.12
4,CCGCCUAACGUUGCCAAUGCCGGUCCCAAGCCCGGAUAAAAGUGGAGGGGGCGG,0.8
5,CCGCCUAACGCUGACAAUGCCGGUCCCAAGCCCGGAUAAAAGUGGAGGGGGCGG,0.11
6,CCGCCUAACGCUGGCAAUGCCGGUCCCAAGCCCGGAUAAAAGUGGAGGGGGCGG,0.16
7,CCGCCUAACGCUGUCAAUGCCGGUCCCAAGCCCGGAUAAAAGUGGAGGGGGCGG,0.28
8,CCGCCUAACGCUGCAAAUGCCGGUCCCAAGCCCGGAUAAAAGUGGAGGGGGCGG,0.17
9,CCGCCUAACGCUGCGAAUGCCGGUCCCAAGCCCGGAUAAAAGUGGAGGGGGCGG,0.2
10,CCGCCUAACGCUGCUAAUGCCGGUCCCAAGCCCGGAUAAAAGUGGAGGGGGCGG,0.14
11,CCGCCUAACGCUGCCAAUGACGGUCCCAAGCCCGGAUAAAAGUGGAGGGGGCGG,0.78
12,CCGCCUAACGCUGCCAAUGGCGGUCCCAAGCCCGGAUAAAAGUGGAGGGGGCGG,0.09
13,CCGCCUAACGCUGCCAAUGUCGGUCCCAAGCCCGGAUAAAAGUGGAGGGGGCGG,0.81
14,CCGCCUAACGCUGCCAAUGCAGGUCCCAAGCCCGGAUAAAAGUGGAGGGGGCGG,0.33
15,CCGCCUAACGCUGCCAAUGCGGGUCCCAAGCCCGGAUAAAAGUGGAGGGGGCGG,0.08
16,CCGCCUAACGCUGCCAAUGCUGGUCCCAAGCCCGGAUAAAAGUGGAGGGGGCGG,0.89
17,CCGCCUAACGCUGCCAAUGCCGGUACCAAGCCCGGAUAAAAGUGGAGGGGGCGG,0.07
18,CCGCCUAACGCUGCCAAUGCCGGUGCCAAGCCCGGAUAAAAGUGGAGGGGGCGG,0.08
19,CCGCCUAACGCUGCCAAUGCCGGUUCCAAGCCCGGAUAAAAGUGGAGGGGGCGG,0.4
20,CCGCCUAACGCUGCCAAUGCCGGUCACAAGCCCGGAUAAAAGUGGAGGGGGCGG,0.04
21,CCGCCUAACGCUGCCAAUGCCGGUCGCAAGCCCGGAUAAAAGUGGAGGGGGCGG,0.18
22,CCGCCUAACGCUGCCAAUGCCGGUCUCAAGCCCGGAUAAAAGUGGAGGGGGCGG,0.5
23,CCGCCUAACGCUGCCAAUGCCGGUCCAAAGCCCGGAUAAAAGUGGAGGGGGCGG,0.12
24,CCGCCUAACGCUGCCAAUGCCGGUCCGAAGCCCGGAUAAAAGUGGAGGGGGCGG,0.07
25,CCGCCUAACGCUGCCAAUGCCGGUCCUAAGCCCGGAUAAAAGUGGAGGGGGCGG,0.1

row,Variant,self-cleavage
1,CCGCCUAACGCUGCCAAUGCCGGUCCCAAGACCGGAUAAAAGUGGAGGGGGCGG,0.05
2,CCGCCUAACGCUGCCAAUGCCGGUCCCAAGGCCGGAUAAAAGUGGAGGGGGCGG,0.1
3,CCGCCUAACGCUGCCAAUGCCGGUCCCAAGUCCGGAUAAAAGUGGAGGGGGCGG,0.36
4,CCGCCUAACGCUGCCAAUGCCGGUCCCAAGCACGGAUAAAAGUGGAGGGGGCGG,0.07
5,CCGCCUAACGCUGCCAAUGCCGGUCCCAAGCGCGGAUAAAAGUGGAGGGGGCGG,0.15
6,CCGCCUAACGCUGCCAAUGCCGGUCCCAAGCUCGGAUAAAAGUGGAGGGGGCGG,0.1
7,CCGCCUAACGCUGCCAAUGCCGGUCCCAAGCCAGGAUAAAAGUGGAGGGGGCGG,0.1
8,CCGCCUAACGCUGCCAAUGCCGGUCCCAAGCCGGGAUAAAAGUGGAGGGGGCGG,0.07
9,CCGCCUAACGCUGCCAAUGCCGGUCCCAAGCCUGGAUAAAAGUGGAGGGGGCGG,0.33
10,CCGCCUAACGCUGCCAAUGCCGGUCCCAAGCCCGGAUAAAAGUGGAGGGGGAGG,0.92
11,CCGCCUAACGCUGCCAAUGCCGGUCCCAAGCCCGGAUAAAAGUGGAGGGGGGGG,0.75
12,CCGCCUAACGCUGCCAAUGCCGGUCCCAAGCCCGGAUAAAAGUGGAGGGGGUGG,0.95
13,CCGCCUAACGCUACCAAUGCCGGUCCCAAGCCCGGAUAAAAGUGGAGGGGGCGG,0.08
14,CCGCCUAACGCUCCCAAUGCCGGUCCCAAGCCCGGAUAAAAGUGGAGGGGGCGG,0.03
15,CCGCCUAACGCUUCCAAUGCCGGUCCCAAGCCCGGAUAAAAGUGGAGGGGGCGG,0.04
16,CCGCCUAACGCUGCCAAUACCGGUCCCAAGCCCGGAUAAAAGUGGAGGGGGCGG,0.28
17,CCGCCUAACGCUGCCAAUCCCGGUCCCAAGCCCGGAUAAAAGUGGAGGGGGCGG,0.09
18,CCGCCUAACGCUGCCAAUUCCGGUCCCAAGCCCGGAUAAAAGUGGAGGGGGCGG,0.13
19,CCGCCUAACGCUGCCAAUGCCAGUCCCAAGCCCGGAUAAAAGUGGAGGGGGCGG,0.38
20,CCGCCUAACGCUGCCAAUGCCCGUCCCAAGCCCGGAUAAAAGUGGAGGGGGCGG,0.05
21,CCGCCUAACGCUGCCAAUGCCUGUCCCAAGCCCGGAUAAAAGUGGAGGGGGCGG,0.16
22,CCGCCUAACGCUGCCAAUGCCGAUCCCAAGCCCGGAUAAAAGUGGAGGGGGCGG,0.1
23,CCGCCUAACGCUGCCAAUGCCGCUCCCAAGCCCGGAUAAAAGUGGAGGGGGCGG,0.05
24,CCGCCUAACGCUGCCAAUGCCGUUCCCAAGCCCGGAUAAAAGUGGAGGGGGCGG,0.05
25,CCGCCUAACGCUGCCAAUGCCGGUCCCAAACCCGGAUAAAAGUGGAGGGGGCGG,0.05

row,Variant,self-cleavage
1,CCGCCUAACGCUGCCAAUGCCGGUCCCAACCCCGGAUAAAAGUGGAGGGGGCGG,0.07
2,CCGCCUAACGCUGCCAAUGCCGGUCCCAAUCCCGGAUAAAAGUGGAGGGGGCGG,0.05
3,CCGCCUAACGCUGCCAAUGCCGGUCCCAAGCCCAGAUAAAAGUGGAGGGGGCGG,0.24
4,CCGCCUAACGCUGCCAAUGCCGGUCCCAAGCCCCGAUAAAAGUGGAGGGGGCGG,0.12
5,CCGCCUAACGCUGCCAAUGCCGGUCCCAAGCCCUGAUAAAAGUGGAGGGGGCGG,0.14
6,CCGCCUAACGCUGCCAAUGCCGGUCCCAAGCCCGAAUAAAAGUGGAGGGGGCGG,0.41
7,CCGCCUAACGCUGCCAAUGCCGGUCCCAAGCCCGCAUAAAAGUGGAGGGGGCGG,0.13
8,CCGCCUAACGCUGCCAAUGCCGGUCCCAAGCCCGUAUAAAAGUGGAGGGGGCGG,0.4
9,CCGCCUAACGCUGCCAAUGCCGGUCCCAAGCCCGGAUAAAAAUGGAGGGGGCGG,0.22
10,CCGCCUAACGCUGCCAAUGCCGGUCCCAAGCCCGGAUAAAACUGGAGGGGGCGG,0.12
11,CCGCCUAACGCUGCCAAUGCCGGUCCCAAGCCCGGAUAAAAUUGGAGGGGGCGG,0.06
12,CCGCCUAACGCUGCCAAUGCCGGUCCCAAGCCCGGAUAAAAGUAGAGGGGGCGG,0.72
13,CCGCCUAACGCUGCCAAUGCCGGUCCCAAGCCCGGAUAAAAGUCGAGGGGGCGG,0.81
14,CCGCCUAACGCUGCCAAUGCCGGUCCCAAGCCCGGAUAAAAGUUGAGGGGGCGG,0.87
15,CCGCCUAACGCUGCCAAUGCCGGUCCCAAGCCCGGAUAAAAGUGAAGGGGGCGG,0.17
16,CCGCCUAACGCUGCCAAUGCCGGUCCCAAGCCCGGAUAAAAGUGCAGGGGGCGG,0.06
17,CCGCCUAACGCUGCCAAUGCCGGUCCCAAGCCCGGAUAAAAGUGUAGGGGGCGG,0.1
18,CCGCCUAACGCUGCCAAUGCCGGUCCCAAGCCCGGAUAAAAGUGGAAGGGGCGG,0.13
19,CCGCCUAACGCUGCCAAUGCCGGUCCCAAGCCCGGAUAAAAGUGGACGGGGCGG,0.07
20,CCGCCUAACGCUGCCAAUGCCGGUCCCAAGCCCGGAUAAAAGUGGAUGGGGCGG,0.12
21,CCGCCUAACGCUGCCAAUGCCGGUCCCAAGCCCGGAUAAAAGUGGAGAGGGCGG,0.07
22,CCGCCUAACGCUGCCAAUGCCGGUCCCAAGCCCGGAUAAAAGUGGAGCGGGCGG,0.06
